Measurements published in ChEMBL document CHEMBL1129753, “N-terminus urea-substituted chemotactic peptides: new potent agonists and antagonists toward the neutrophil fMLF receptor” (J Med Chem, 1996).

Assays:
fMet-Leu-Phe receptor [1] = biological target: T1, fMet-Leu-Phe receptor (Homo sapiens, UniProt P21462); assay: Agonistic activity was determined by measuring the ability to induce superoxide production(as measured by reduction of cytochrome C) using human neutrophils; NA= No activity at 30 uM; assay type: functional
T1 sequence (P21462 whole entry): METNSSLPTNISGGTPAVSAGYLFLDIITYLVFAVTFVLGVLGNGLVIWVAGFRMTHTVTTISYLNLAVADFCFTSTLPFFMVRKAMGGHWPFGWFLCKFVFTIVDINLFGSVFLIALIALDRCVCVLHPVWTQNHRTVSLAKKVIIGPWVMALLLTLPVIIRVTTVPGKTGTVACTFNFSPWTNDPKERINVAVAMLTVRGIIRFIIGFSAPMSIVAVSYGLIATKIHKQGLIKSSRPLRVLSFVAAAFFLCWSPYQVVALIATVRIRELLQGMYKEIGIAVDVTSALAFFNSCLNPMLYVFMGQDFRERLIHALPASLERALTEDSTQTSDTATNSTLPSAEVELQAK
Method in brief: (§1)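 Human neutrophils; agonist read-out is superoxide generation induced by the peptide, followed as cytochrome C reduction. Values are mean ± SE of 2–3 independent experiments.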

fMet-Leu-Phe receptor [2] = biological target: T1, fMet-Leu-Phe receptor; assay: Antagonistic activity was determined by measuring the ability to inhibit superoxide production (stimulated by fMLF) using human neutrophils; assay type: functional
Method in brief: (§2)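 Human neutrophils stimulated with fMLF, with the peptide present. Antagonism is the inhibition of fMLF-driven superoxide production, read as cytochrome C reduction. Values are mean ± SE of 2–3 independent experiments.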

fMet-Leu-Phe receptor [3] = biological target: T1, fMet-Leu-Phe receptor; assay: Binding affinity towards fMLF receptor using human neutrophils
Method in brief: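 Competition binding on human neutrophils: the peptide displaces tritiated fMLF from the fMLF receptor. Values are mean ± SE of 2–3 independent experiments.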

fMet-Leu-Phe receptor [4] = biological target: T1, fMet-Leu-Phe receptor; assay: Agonistic activity was determined by measuring the ability to induce superoxide production(as measured by reduction of cytochrome C) using human neutrophils; assay type: functional; method in brief: as §1
Homo sapiens [5] = species: Homo sapiens; assay: Antagonistic activity was determined by measuring the compound's ability to inhibit superoxide production (stimulated by fMLF) using human neutrophils; NA= No activity at 30 uM; assay type: functional, organism-based; method in brief: as §2
Homo sapiens [6] = species: Homo sapiens; assay: Agonistic activity was determined by measuring the compound's ability to induce superoxide production(as measured by reduction of cytochrome C) using human neutrophils; NA= No activity at 30 uM.; assay type: functional, organism-based; method in brief: as §1
[7] = Agonistic activity was determined by measuring the compound's ability to induce superoxide production(as measured by reduction of cytochrome C) using human neutrophils; assay type: functional; method in brief: as §1

| Compound | EC50 (fMet-Leu-Phe receptor [1]) | IC50 (fMet-Leu-Phe receptor [2]) [nM] | IC50 (fMet-Leu-Phe receptor [3]) [nM] | EC50 (fMet-Leu-Phe receptor [4]) [nM] | IC50 (Homo sapiens [5]) | EC50 (Homo sapiens [6]) | EC50 [7] [nM] |
| --- | --- | --- | --- | --- | --- | --- | --- |
| CCCCNC(=O)N[C@@H](Cc1ccccc1)C(=O)N[C@H](CC(C)C)C(=O)N[C@@H](Cc1ccccc1)C(=O)N[C@H](CC(C)C)C(=O)N[C@@H](Cc1ccccc1)C(=O)O | Not Active | 600 | 300 | – | – | – | – |
| CSCC[C@H](NC(N)=O)C(=O)N[C@@H](CC(C)C)C(=O)N[C@@H](Cc1ccccc1)C(=O)O | – | – | 2000 | 3000 | – | – | – |
| CCCCNC(=O)N[C@@H](CCSC)C(=O)N[C@@H](CC(C)C)C(=O)N[C@@H](Cc1ccccc1)C(=O)O | – | – | 300 | 300 | – | – | – |
| CC(C)C[C@@H](NC(=O)[C@H](Cc1ccccc1)NC(=O)[C@@H](CC(C)C)NC(=O)[C@H](Cc1ccccc1)NC(=O)NC(C)C)C(=O)N[C@@H](Cc1ccccc1)C(=O)O | Not Active | 500 | 200 | – | – | – | – |
| CC(C)C[C@@H](NC(=O)[C@H](Cc1ccccc1)NC(=O)[C@@H](CC(C)C)NC(=O)[C@H](Cc1ccccc1)NC(N)=O)C(=O)N[C@@H](Cc1ccccc1)C(=O)O | – | 100 | 800 | – | – | Not Active | – |
| CSCC[C@H](NC(=O)NCC(C)C)C(=O)N[C@@H](CC(C)C)C(=O)N[C@@H](Cc1ccccc1)C(=O)O | Not Active | 4000 | 1000 | – | – | – | – |
| CCCNC(=O)N[C@@H](CCSC)C(=O)N[C@@H](CC(C)C)C(=O)N[C@@H](Cc1ccccc1)C(=O)O | Not Active | 3000 | 2000 | – | – | – | – |
| Cc1cccc(NC(=O)N[C@@H](Cc2ccccc2)C(=O)N[C@H](CC(C)C)C(=O)N[C@@H](Cc2ccccc2)C(=O)N[C@H](CC(C)C)C(=O)N[C@@H](Cc2ccccc2)C(=O)O)c1 | Not Active | 20 | 200 | – | – | – | – |
| CC(C)C[C@@H](NC(=O)[C@H](Cc1ccccc1)NC(=O)[C@@H](CC(C)C)NC(=O)[C@H](Cc1ccccc1)NC(=O)Nc1ccccc1)C(=O)N[C@@H](Cc1ccccc1)C(=O)O | Not Active | 500 | 50 | – | – | – | – |
| CSCC[C@H](NC(=O)NC12CC3CC(CC(C3)C1)C2)C(=O)N[C@@H](CC(C)C)C(=O)N[C@@H](Cc1ccccc1)C(=O)O | – | 2000 | 900 | – | – | – | – |
| CC(C)C[C@@H](NC(=O)[C@H](Cc1ccccc1)NC(=O)[C@@H](CC(C)C)NC(=O)[C@H](Cc1ccccc1)NC(=O)NC12CC3CC(CC(C3)C1)C2)C(=O)N[C@@H](Cc1ccccc1)C(=O)O | Not Active | 300 | 20 | – | – | – | – |
| CSCC[C@H](NC(=O)NC(C)C)C(=O)N[C@@H](CC(C)C)C(=O)N[C@@H](Cc1ccccc1)C(=O)O | – | 5000 | 2000 | – | – | – | – |
| CSCC[C@H](NC(=O)NC(C)(C)C)C(=O)N[C@@H](CC(C)C)C(=O)N[C@@H](Cc1ccccc1)C(=O)O | Not Active | 2000 | 3000 | – | – | – | – |
| C=C(C)NC(=O)N[C@@H](CCSC)C(=O)N[C@@H](CC(C)C)C(=O)N[C@@H](Cc1ccccc1)C(=O)O | – | – | 300 | – | – | – | 400 |

Next, values leading:

| EC50 (fMet-Leu-Phe receptor [1]) | IC50 (fMet-Leu-Phe receptor [2]) [nM] | IC50 (fMet-Leu-Phe receptor [3]) [nM] | EC50 (fMet-Leu-Phe receptor [4]) [nM] | IC50 (Homo sapiens [5]) | EC50 (Homo sapiens [6]) | EC50 [7] [nM] | Compound |
| --- | --- | --- | --- | --- | --- | --- | --- |
| – | 1600 | 100 | 900 | – | – | – | CSCC[C@H](NC(=O)Nc1cccc(C)c1)C(=O)N[C@@H](CC(C)C)C(=O)N[C@@H](Cc1ccccc1)C(=O)O |
| – | – | 2 | 2 | Not Active | – | – | CSCC[C@H](NC(=O)Nc1ccc(C)cc1)C(=O)N[C@@H](CC(C)C)C(=O)N[C@@H](Cc1ccccc1)C(=O)O |
| – | 600 | 800 | – | – | – | – | CSCC[C@H](NC(=O)NCc1ccccc1)C(=O)N[C@@H](CC(C)C)C(=O)N[C@@H](Cc1ccccc1)C(=O)O |
| – | – | 2 | 1 | Not Active | – | – | COc1ccc(NC(=O)N[C@@H](CCSC)C(=O)N[C@@H](CC(C)C)C(=O)NC(Cc2ccccc2)C(=O)O)cc1 (stereo not given in full) |
| Not Active | 2000 | 3000 | – | – | – | – | CNC(=O)N[C@@H](CCSC)C(=O)N[C@@H](CC(C)C)C(=O)N[C@@H](Cc1ccccc1)C(=O)O |
| – | – | 2 | 1 | Not Active | – | – | CSCC[C@H](NC(=O)Nc1ccc(Cl)cc1)C(=O)N[C@@H](CC(C)C)C(=O)N[C@@H](Cc1ccccc1)C(=O)O |
| Not Active | 3000 | 1000 | – | – | – | – | CCNC(=O)N[C@@H](CCSC)C(=O)N[C@@H](CC(C)C)C(=O)N[C@@H](Cc1ccccc1)C(=O)O |
| – | – | 30 | 40 | Not Active | – | – | CSCC[C@H](NC(=O)Nc1ccccc1)C(=O)N[C@@H](CC(C)C)C(=O)N[C@@H](Cc1ccccc1)C(=O)O |
